# ZTA DNA inh = ZTA (EBV) inhibition in EBNA-1 counter-screen; P03206; ZTA-DNA binding, fluorescence polarization; inhibition, % at 11 µM; 320,000 tested, 0.15% active; AID 2234; in the data active = inhibition above about 33%
# Target sequence (P03206 whole entry, looked up): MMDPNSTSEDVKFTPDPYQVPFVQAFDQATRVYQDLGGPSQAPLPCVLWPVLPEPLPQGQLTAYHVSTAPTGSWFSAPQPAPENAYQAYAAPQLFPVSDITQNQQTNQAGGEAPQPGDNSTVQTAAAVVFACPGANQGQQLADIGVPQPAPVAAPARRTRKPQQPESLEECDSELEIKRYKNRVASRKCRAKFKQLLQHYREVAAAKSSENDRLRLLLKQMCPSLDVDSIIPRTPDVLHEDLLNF
# PP1 counter = counter-screen for PP5 inhibitors: inhibitors of human PP1-alpha; P62136; purified PP1alpha, OMFP fluorescence; inhibition, % at 6.7 µM; 320,000 tested, 0.9% active; AID 2235;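 active = inhibition above the mean inhibition of all tested compounds plus 3 SD, computed separately for each screening campaign, cut at about 15% in these data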
# Target sequence (P62136 whole entry, looked up): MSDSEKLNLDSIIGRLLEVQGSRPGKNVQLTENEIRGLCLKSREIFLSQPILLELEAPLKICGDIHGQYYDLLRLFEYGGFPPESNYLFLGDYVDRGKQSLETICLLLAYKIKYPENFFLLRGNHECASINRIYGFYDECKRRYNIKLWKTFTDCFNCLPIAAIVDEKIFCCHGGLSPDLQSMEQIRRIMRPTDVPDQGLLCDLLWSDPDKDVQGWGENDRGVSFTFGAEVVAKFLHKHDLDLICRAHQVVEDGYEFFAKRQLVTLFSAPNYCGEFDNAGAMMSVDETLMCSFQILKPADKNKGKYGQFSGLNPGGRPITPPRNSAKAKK
# EBNA-1 inhibitor = blocks EBNA-1 binding to DNA; 300,000 tested, 0.34% active; inhibition, % at 14.8 µM; AID 1950; EBNA-1 DNA binding, fluorescence polarization; in the data active = inhibition above about 28%
# core dimer inh = blocks dimerization of HCV core protein; inhibition, % at 5 µM; AID 1899; TR-FRET GST/Flag-core106 dimerization, 1536-well; 300,000 tested, 0.33% active;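 active = inhibition above the mean of all tested compounds plus 3 SD, set per screening campaign, cut at about 45% in these data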
#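 Assay system: Tagged HCV core106 pair (GST and Flag) | Buffer or medium: KF-containing HEPES buffer, pH 7.45, DTT, CHAPS, BSA | Also added: Eu donor and XL665 acceptor anti-tag antibodies | Dosing: One concentration, 5 µM, in 0.5% DMSO | Timing: 4 h at 22.5 °C | Technique: TR-FRET 671 and 617 nm emission | Repeats: Singlicate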
# PP5 primary = PP5 (human) phosphatase inhibition | purified PP5c, OMFP substrate fluorescence | inhibition, % at 6.7 µM | 320,000 tested, 0.18% active | P53041 | AID 1987;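 active = inhibition above the campaign's mean inhibition across all tested compounds plus 3 SD, cut at about 9.5% in these data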;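 also: 0% = DMSO only and 100% = 100 µM cantharidin control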
# EBNA-1 inh conf = EBNA-1 (EBV) inhibition, confirmation; inhibition, % at 14.8 µM; 830 tested, 35% active; shares compounds with EBNA-1 inhibitor; Recombinant EBNA-1 DBD, Cy5-DNA fluorescence polarization;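 active = mean inhibition across replicates above a set limit taken from the earlier primary screen, cut at about 28% in these data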;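 also: plate controls were EBNA-1 protein with DMSO for no effect and wells lacking EBNA-1 for full effect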
# ZTA counter trip = counter-screen for EBNA-1 inhibitors: Epstein-Barr virus ZTA inhibitors, triplicate; Zta-ZRE DNA binding, Cy5 fluorescence polarization; 830 tested, under 10 active; inhibition, % at 11.1 µM; shares compounds with EBNA-1 inhibitor;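 active = mean inhibition over triplicates above a set limit taken from the primary EBNA-1 screen, cut at about 37% in these data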;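 also: purified full length Zta protein with Cy5 labeled ZRE DNA probe; 0% = Zta with DMSO and 100% = wells lacking Zta protein; inhibitors lower polarization by freeing the labeled DNA probe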
# PP5 conf = confirmation of human PP5 phosphatase inhibitors; shares compounds with PP5 primary; Purified PP5, fluorogenic phosphatase substrate, fluorescence; inhibition, % at 6.7 µM; 460 tested, 22% active; AID 2331; in the data active = inhibition above about 9.5%
# PP1 counter 3x = PP1 phosphatase inhibition, counter-screen for PP5 inhibitors; shares compounds with PP5 primary; PP1 enzyme, fluorescent phosphatase substrate; inhibition, % at 6.7 µM; 460 tested, 4% active; in the data active = inhibition above about 16%
# ZTA inh confirm = confirmation of Epstein-Barr virus ZTA DNA binding inhibitors | 320 tested, 30% active | Zta-ZRE DNA binding, fluorescence polarization | inhibition, % at 11.1 µM | shares compounds with ZTA DNA inh | AID 2361;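 active = mean inhibition across triplicate runs above the hit threshold derived for the original primary screen, cut at about 33% in these data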;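 also: 0% = Zta with DMSO and 100% = wells lacking Zta protein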
# EBNA1 counter = EBNA-1 DNA binding inhibition, counter-screen for ZTA; shares compounds with ZTA DNA inh; fluorescence polarization; inhibition, % at 14.8 µM; 320 tested, under 10 active; AID 2362; call rule not given here
# Starred values were filed as active, the others as inactive; / = not tested or not shown. Compounds with a hit are over-represented: about 1.7% of the library has one in this group of screens.
SMILES,ZTA DNA inh,PP1 counter,EBNA-1 inhibitor,core dimer inh,PP5 primary,others
CCCCCP(=O)(O)c1ccccc1,11,-3,8,-3,2,
CCC(C)/C=C(C)/C=C/C1=CC2=C(Cl)C(=O)C(C)(OC(C)=O)C(=O)C2=CO1 (stereo unspecified),17,1,-5,-6,12*,PP5 conf=7;PP1 counter 3x=6
CCCC/C(C)=C/[C@@H](NP(=O)(c1ccccc1)c1ccccc1)c1ccccc1,-19,16*,-2,10,8,
COC(=O)c1ccc(NC(=O)CSc2nc3ccc(N4C(=O)C5C6C=CC(C6)C5C4=O)cc3s2)cc1 (stereo unspecified),12,8,2,11,3,
CCCCC(=O)N/N=C/c1c(O)n(CC)c(=S)[nH]c1=O,36*,-1,7,9,0,ZTA inh confirm=-3;EBNA1 counter=-8
CCOC(=O)c1c(NS(=O)(=O)c2ccccc2)n(CCCOC)c2nc3ccccc3nc12,56*,2,7,7,11*,PP5 conf=9.9*;PP1 counter 3x=0;ZTA inh confirm=-4;EBNA1 counter=-10
O=C(COC(=O)c1cccc(O)c1)Nc1ccc(Cl)cc1C(=O)c1ccccc1,-3,-1,5,4,5,
COc1ccc(-c2csc(NC(=O)COC(=O)Cc3ccccc3)n2)cc1OC,15,1,31*,2,2,EBNA-1 inh conf=34*;ZTA counter trip=0
O=C1C(=O)c2ccccc2-c2ccccc21,65*,40*,5,44,4,ZTA inh confirm=68*;EBNA1 counter=-8
CN1CC[C@@]2(C)c3cc(O)ccc3N(C)C2O1 (stereo partly specified),19,3,9,-6,14*,PP5 conf=26*;PP1 counter 3x=5
COC(=O)C1=C(c2ccc(OC(F)(F)F)cc2)C[C@@H]2CC[C@H]1N2C(=O)NCCOc1ccccc1,1,3,/,/,8,
COC(=O)C1=C(c2ccc(OC(F)(F)F)cc2)C[C@@H]2CC[C@H]1N2C(=O)NCCOc1ccccc1Cl,-6,9,/,/,11*,PP5 conf=6;PP1 counter 3x=4
CC(C)OCCCNC(=O)c1c(N)n(Cc2cccs2)c2nc3ccccc3nc12,7,2,2,0,12*,PP5 conf=15*;PP1 counter 3x=9
O=[N+]([O-])[N-][n+]1cnn(Cc2ccc(Cl)cc2)c1,-16,-4,-21,-3,2,
CCc1ccc(N2C(=O)NC(=O)/C(=C\c3cc(C)n(-c4cc(C(=O)O)cc(C(=O)O)c4)c3C)C2=O)cc1,37*,3,-7,9,3,ZTA inh confirm=28;EBNA1 counter=-8
COC(=O)C1=C(c2cccc(C#N)c2)C[C@@H]2CC[C@H]1N2C(=O)NCCCOC(C)C,18,-14,/,/,0,
CCCCNC(=O)c1c(N)n(CCCOC)c2nc3ccccc3nc12,9,5,-5,4,5,
CN(C)C(=O)Oc1c(Cl)cc(Cl)c2cccnc12,-14,-3,3,-4,0,
CN(C)C(=O)Oc1noc2cc(Cl)ccc12,9,-7,34*,4,1,EBNA-1 inh conf=-8;ZTA counter trip=-5
COC(=O)C1=C(c2cccc(OCc3ccccc3)c2)C[C@@H]2CC[C@H]1N2C(=O)NCc1cc(C)oc1C(F)(F)F,2,6,/,/,5,
CC(C)CNC(=O)c1c(N)n(Cc2ccc3c(c2)OCO3)c2nc3ccccc3nc12,-7,7,-3,1,12*,PP5 conf=21*;PP1 counter 3x=3
Cc1ccc(N2C(=O)NC(=O)/C(=C\c3cc(C)n(-c4cc(C(=O)O)cc(C(=O)O)c4)c3C)C2=O)cc1,20,-3,-5,1,0,
CCn1nc(-c2ccccc2)nc2c(=O)n(C)c(=O)nc1-2,74*,39*,-2,48*,4,
CCCCCCC(C)(C)c1ccc([C@@H]2C[C@H](O)CC[C@H]2CCCO)c(O)c1,3,0,4,-16,10*,PP5 conf=4;PP1 counter 3x=4
COCCNC(=O)c1c(N)n(CCC(C)C)c2nc3ccccc3nc12,-5,6,2,-1,11*,PP5 conf=23*;PP1 counter 3x=3
SMILES,ZTA DNA inh,PP1 counter,EBNA-1 inhibitor,core dimer inh,PP5 primary,others
C1CC2NCCC3NCCC(N1)N32 (stereo unspecified),-9,-2,-3,-1,1,
CN1CCC(O)(c2cccs2)C(C(=O)c2cccs2)C1 (stereo unspecified),1,-4,-1,1,-2,
COc1ccc(Cn2c(N)c(C(=O)NCc3ccco3)c3nc4ccccc4nc32)cc1OC,-7,7,3,30,12*,PP5 conf=44*;PP1 counter 3x=10
O=c1[nH]c(=O)n(CCc2ccccc2)c(O)c1C=NCc1ccc2c(c1)OCO2,-4,-1,31*,9,1,EBNA-1 inh conf=46*;ZTA counter trip=-6
Cc1cc(OCCN2CC2)c2ccccc2n1,-3,-2,-2,3,-1,
O=C1C(=O)c2cccc3cccc1c23,-12,-1,-10,-11,2,
O=C(c1cc2cc(F)ccc2[nH]1)N1CCC2(CC1)OCCO2,5,17*,-5,1,0,
COCCCNC(=O)c1c(N)n(Cc2ccco2)c2nc3ccccc3nc12,-4,-2,-5,4,0,
CCN1C[C@@]2(COC)C3[C@@H](OC)[C@H]4[C@@H]1[C@@]3(C1C[C@@]3(O)[C@H](OC(=O)c5ccccc5)C1[C@]4(OC(C)=O)[C@@H](O)[C@H]3OC)[C@@H](OC)C[C@H]2O (stereo partly specified),3,-1,1,7,0,
COC(=O)C1=C(c2ccc(F)cc2OCc2ccccc2)C[C@@H]2CC[C@H]1N2C(=O)NCc1ccc(C)cc1,-1,12,/,/,1,
CC(C)CCn1c(N)c(C(=O)NCc2cccs2)c2nc3ccccc3nc21,4,-2,5,8,0,
C[n+]1c2ccccc2nc2ccc(NCCO)cc21,60*,1,22,-102,6,ZTA inh confirm=48*;EBNA1 counter=27
C=C1C2C[C@@]3([C@@H]1O)[C@@H](C[C@@H]2O)[C@@]12C4[C@@H]3C[C@@H]1[C@@](C)(CC[C@@H]2O)CN4CC,17,-1,-8,7,3,
CC(C)C(=O)NC(Oc1ccccc1Cl)C(Cl)(Cl)Cl (stereo unspecified),8,-4,13,0,0,
